Sampled rows, rich in hits. Any-hit rate of the full collection: about 1.6%.
PG9 binder: binds the HIV-1 gp120 antibody PG9; TR-FRET gp120-PG9 antibody binding; inhibition, % at 6.7 µM; actives 0.43% (n = 360,000); in the data active = inhibition above about 8.5%
NR2E3 ag-1: NR2E3 (human) agonism; Q9Y5X4; GST-NR2E3/biotin-RetCOR TR-FRET, 1536-well; inhibition of corepressor binding, % at 4.78 µM; actives 0.12% (n = 320,000); AID 2300;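 active = percent inhibition above the cutoff of mean plus 3 SD of all tested compounds, set per screening campaign, cut at about 20% in these data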;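 also: 0% = DMSO wells and 100% = biotin wells as full block of FRET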
Target sequence (Q9Y5X4 whole entry, looked up): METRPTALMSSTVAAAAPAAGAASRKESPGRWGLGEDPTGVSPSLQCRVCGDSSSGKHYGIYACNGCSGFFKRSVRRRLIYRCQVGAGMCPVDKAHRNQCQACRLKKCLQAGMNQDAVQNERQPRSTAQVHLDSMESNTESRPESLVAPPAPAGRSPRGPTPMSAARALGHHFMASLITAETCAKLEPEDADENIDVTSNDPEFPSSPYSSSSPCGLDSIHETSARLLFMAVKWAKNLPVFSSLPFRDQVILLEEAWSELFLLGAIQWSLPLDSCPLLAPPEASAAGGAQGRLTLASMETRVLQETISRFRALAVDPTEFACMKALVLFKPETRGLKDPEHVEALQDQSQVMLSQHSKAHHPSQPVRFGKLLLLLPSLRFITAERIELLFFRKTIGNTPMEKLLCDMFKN
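Format: 1536-well format; test system: GST-NR2E3 and biotin-RetCOR proteins; read-out basis: percent inhibition of TR-FRET ratio; timing: 5 h incubation at 4 °C; detection: time-resolved FRET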
PKA-R1A activ: activates the PKA-R1A holoenzyme complex | P00514+P68181 | PKA-R1A dissociation, Cy5-IP20 fluorescence polarization; scaled: DMSO 0%, 113 µM cGMP 100% | activation, % at 11.4 µM | actives 0.083% (n = 340,000);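 active = percent activation above the mean of all tested compounds plus 3 SD, cut at about 19% in these data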;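 also: higher means more PKAc released from R1A so a rise in polarization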
Rev-erbA mod: modulators of human Rev-erb alpha DNA binding; Rev-erbα–FITC-DNA binding, fluorescence polarization, 90 min; actives 0.79% (n = 370,000); activity, % at 10 µM; P20393;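 active = activity above about 14%, limit read from the data; passing the limit was not always enough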;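 also: 0% = DMSO wells with 35 nM protein and 100% = DMSO wells with 750 nM protein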
NR2E3 ag-2: human photoreceptor-specific nuclear receptor agonism; inhibition of corepressor binding, % at 3.98 µM; CHO-S Gal4-NCOR/VP16-NR2E3 two-hybrid, luciferase; Q9Y5X4; actives 0.35% (n = 360,000); AID 602229;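 active = inhibition above the mean of all tested compounds plus 3 SD, cut at about 70% in these data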;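 also: 0% = DMSO with NR2E3 transfected cells and 100% = cells lacking NR2E3 construct; higher means lower luciferase signal from less NR2E3 corepressor binding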
PKA-R2B act: activates the human PKA-R2B holoenzyme complex; P22694+P31323; PKA-R2B holoenzyme dissociation, Cy5-IP20 fluorescence polarization; R2B truncated from residue 108, S112A mutant; 0% DMSO only, 100% 113 µM cGMP; activation, % at 11.4 µM; actives 0.079% (n = 340,000); AID 504700;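 active = activation above a cutoff set at the mean over all compounds plus 3 SD, cut at about 18% in these data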;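 also: higher means more holoenzyme dissociation and a rise in polarization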
PG9 binder conf: confirmation of small molecules binding HIV-1 gp120 antibody PG9; AID 651571; TR-FRET PG9 antibody binding, biochemical; inhibition, % at 6.7 µM; actives 90% (n = 1,500); shares compounds with PG9 binder; in the data active = inhibition above about 9%
PGV04 Ab binding: counter-screen for PG9 binders: binding control antibody PGV04; TR-FRET PGV04 antibody-gp120 binding, biochemical; AID 651604; actives 95% (n = 1,500); inhibition, % at 6.7 µM; shares compounds with PG9 binder; in the data active = inhibition above about 9.5%
* marks the source's active call; other numbers are inactive results.

Screening CCCCNc1c(-c2ccc(OC)c(SC(C)CC)c2)nc2cnccn12 (configuration not stated) returned PG9 binder -1, PKA-R1A activ -3, Rev-erbA mod -4, NR2E3 ag-2 18 and PKA-R2B act -6.
For CCn1c(C(=O)NC2CCC(C)CC2)cc2sccc21 (configuration not stated) the results were PG9 binder 11*, NR2E3 ag-1 2, PKA-R1A activ 4, Rev-erbA mod 2, NR2E3 ag-2 -54, PKA-R2B act -5, PG9 binder conf 4 and PGV04 Ab binding 8.
O=S1(=O)c2c(cccc2N2CCSCC2)Oc2ccccc2CN1Cc1cn(Cc2cccc(C(F)(F)F)c2)nn1 was read as Rev-erbA mod 6.
CNc1cc(C)nc(-n2nc(C)cc2C)n1 was read as PG9 binder -1, NR2E3 ag-1 -2, PKA-R1A activ -1, Rev-erbA mod 1, NR2E3 ag-2 -14 and PKA-R2B act 0.
Cc1c(N2C(=O)C(=O)/C(=C(/O)c3ccc(Br)cc3)C2c2cccnc2)c(=O)n(-c2ccccc2)n1C (configuration not stated) was read as PG9 binder 22*, NR2E3 ag-1 9, PKA-R1A activ 3, Rev-erbA mod 4, NR2E3 ag-2 18, PKA-R2B act -5, PG9 binder conf 31* and PGV04 Ab binding 38*.
Screening Cc1cc(CN(C)C)c(O)c(C2(C)CCCCC2)c1 returned PG9 binder 0, NR2E3 ag-1 1, PKA-R1A activ -2, Rev-erbA mod 18, NR2E3 ag-2 6 and PKA-R2B act 5.
`COc1cccc(N(C)C(=O)[C@@H](C2CC2)[C@@H](O)c2ccc(Cl)cc2)c1` gave Rev-erbA mod 3.
N#Cc1c(NC(=O)C2CC=CCC2C(=O)O)sc2c1CCCCCC2 (configuration not stated) was read as PG9 binder 11*, NR2E3 ag-1 6, PKA-R1A activ -2, Rev-erbA mod 1, NR2E3 ag-2 -12, PKA-R2B act -9, PG9 binder conf 9.0* and PGV04 Ab binding 9.4*.
Screening O=C1C(=O)N(CCN2CCOCC2)C(c2cccc(Cl)c2)/C1=C(\O)c1ccc2c(c1)OCCO2 (configuration not stated) returned PG9 binder 32*, NR2E3 ag-1 10, PKA-R1A activ -3, Rev-erbA mod -1, NR2E3 ag-2 -1, PKA-R2B act -1, PG9 binder conf 36* and PGV04 Ab binding 42*.
CCCCNc1nc2c(S(=O)(=O)c3ccccc3)nnn2c2ccccc12 was read as PG9 binder 29*, NR2E3 ag-1 8, PKA-R1A activ -6, Rev-erbA mod 16, NR2E3 ag-2 15, PKA-R2B act 7, PG9 binder conf 58* and PGV04 Ab binding 75*.
`Nc1nc2c(nc(N3CCCCC3)n2[C@@H]2O[C@H](CO)[C@@H](O)[C@H]2O)c(=O)[nH]1` gave PG9 binder -5, NR2E3 ag-1 2, PKA-R1A activ -10, Rev-erbA mod 8, NR2E3 ag-2 5 and PKA-R2B act 3.
`CCCC1CCC2(CC1)CCC2OC(=S)NCc1cccc(F)c1` (configuration not stated) gave Rev-erbA mod 1.
`c1ccc(-c2nc(N3CCOCC3)c3ccccc3n2)nc1` gave PG9 binder 1, NR2E3 ag-1 0, PKA-R1A activ -7, Rev-erbA mod 0, NR2E3 ag-2 -18 and PKA-R2B act -5.
`Cc1cc(C(=O)CSc2nc(N)cc(=O)[nH]2)ccc1F` gave PG9 binder -1, NR2E3 ag-1 -1, PKA-R1A activ 11, Rev-erbA mod -1, NR2E3 ag-2 -4 and PKA-R2B act 3.
`COC(=O)c1ccc(N2C(=O)CC(N3CCOCC3)C2=O)cc1` (configuration not stated) gave PG9 binder 13*, NR2E3 ag-1 1, PKA-R1A activ 5, Rev-erbA mod 8, NR2E3 ag-2 -14, PKA-R2B act 0, PG9 binder conf 7 and PGV04 Ab binding 9.3*.
For O=C[C@H](O)[C@H]1OC(=O)[C@@H](O)[C@H]1O the results were Rev-erbA mod -4.
For COc1ccc(-c2cc(C(F)(F)F)nc(SCC(=O)NCc3cccs3)n2)cc1 the results were PG9 binder 13*, NR2E3 ag-1 4, PKA-R1A activ 7, Rev-erbA mod 22, NR2E3 ag-2 -8, PKA-R2B act -8, PG9 binder conf 8 and PGV04 Ab binding 9.
Screening CCOC(=O)[C@]12CCCCC/C=C\1N(Cc1ccc(OC)cc1)C(=O)[C@H]2CC(=O)NCc1ccc(OC)c(OC)c1 returned Rev-erbA mod 0.
For O=C(O)C1CC=CCC1C(=O)N1CCN(c2nc(-c3ccccc3Cl)c3cc(Br)ccc3n2)CC1 (configuration not stated) the results were PG9 binder 13*, NR2E3 ag-1 5, PKA-R1A activ -6, Rev-erbA mod 3, NR2E3 ag-2 -48, PKA-R2B act -5, PG9 binder conf 25* and PGV04 Ab binding 41*.
`C#CCNC(=O)C[C@H]1C(=O)N(Cc2ccc(OC)cc2)C2=CCCC[C@@]21C(=O)OCC` gave Rev-erbA mod -9.
`CNC[C@@H](O)c1ccc(O)c(O)c1` gave Rev-erbA mod 2.
For Cc1ccc(-c2nn(-c3ccccc3)cc2C(=O)OCC(=O)Nc2ncc(Cl)cc2Cl)cc1 the results were PG9 binder 20*, NR2E3 ag-1 1, PKA-R1A activ -1, Rev-erbA mod 18, NR2E3 ag-2 -20, PKA-R2B act -12, PG9 binder conf 12* and PGV04 Ab binding 27*.
`Cc1nc(NCc2ccc(S(N)(=O)=O)cc2)c2c(C)c(C)sc2n1` gave PG9 binder 41*, NR2E3 ag-1 -1, PKA-R1A activ -3, Rev-erbA mod 16, NR2E3 ag-2 -27, PKA-R2B act -8, PG9 binder conf 22* and PGV04 Ab binding 31*.
`CCC1(CC)Cc2ccccc2-c2[nH]c(=S)[nH]c(=O)c21` gave PG9 binder 17*, NR2E3 ag-1 7, PKA-R1A activ -8, Rev-erbA mod -3, NR2E3 ag-2 6, PKA-R2B act -6, PG9 binder conf 4 and PGV04 Ab binding 9.
`N#Cc1cccc(NC(=O)CSc2nnc(-c3n[nH]c4ccccc34)o2)c1` gave PG9 binder 9.4*, NR2E3 ag-1 5, PKA-R1A activ 3, Rev-erbA mod -5, NR2E3 ag-2 -32, PKA-R2B act -6, PG9 binder conf 8 and PGV04 Ab binding 10*.
